# Bioassay records: PubChem, Broad Institute
# Cneo AK release: Cryptococcus neoformans lysis via adenylate kinase release | C. neoformans lysis, adenylate kinase release luminescence, 4 h; normalised: neutral wells 0, clomiphene wells 100 | 360,000 tested, 0.2% active | lysis activity, % at 15 µM;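 active means mean lysis activity across replicates of at least 80%, whatever share of replicates individually reach that level; inactive means mean lysis activity below 80%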
#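 Material: C. neoformans cells | Amount: Yeast cell density of 5 × 10^6 cells/mL | Medium: Fresh YPD growth medium | Dosing: Single dose | Times: Static 4 h at 37 °C with compound, 1 h detection | Detection: AK luminescence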
# Rtt109 Vps75: inhibitors of Candida albicans Rtt109/Vps75 histone acetyltransferase; Q5AAJ8; purified Rtt109/Vps75, ThioGlo CoA-SH fluorescence, 4 h; inhibition, % at 34.9 µM; 330,000 tested, 0.16% active;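 active means inhibition of at least 50% in every replicate; inconclusive means best replicate reaches 50% inhibition but some replicates fall short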
# Target sequence (Q5AAJ8 whole entry, looked up): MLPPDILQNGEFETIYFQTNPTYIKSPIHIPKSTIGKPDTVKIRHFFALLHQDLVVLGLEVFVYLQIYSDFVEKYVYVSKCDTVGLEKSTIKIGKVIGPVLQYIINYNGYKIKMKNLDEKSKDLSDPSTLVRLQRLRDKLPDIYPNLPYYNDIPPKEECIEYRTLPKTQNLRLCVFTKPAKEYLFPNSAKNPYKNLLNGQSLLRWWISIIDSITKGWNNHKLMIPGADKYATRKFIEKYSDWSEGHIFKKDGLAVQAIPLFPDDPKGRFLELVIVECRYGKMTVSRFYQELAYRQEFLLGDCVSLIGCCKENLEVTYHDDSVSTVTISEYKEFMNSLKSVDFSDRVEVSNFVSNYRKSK
# dFosB activator: enhances mouse delta FosB homodimer DNA binding. P13346. purified delta FosB, TAMRA-CDK5 oligo fluorescence polarization; percent of positive-control signal above neutral wells. activation, % at 25 µM. 340,000 tested, 0.99% active. AID 493131;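 active means mean activation above about 17%, with every replicate also reaching it, limit read from the data, passing the limit was not always enough; inconclusive means only one of the two conditions met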
# Env fusion inh: HIV envelope-mediated fusion inhibition | 360,000 tested, 1.1% active | inhibition, % at 12.3 µM | AID 651610 | HeLa-JRFL Env/CEM21 cell fusion, luciferase;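 active means mean replicate inhibition score of at least 50 and every replicate individually at or above 50; inconclusive means only one of the two criteria met; inactive means mean below 50 and not all replicates reaching 50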;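 further: 0% = plate neutral controls and 100% = maraviroc near 300 nM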
# GSIS activator: GLuc luminescence reporter in INS-1E cells, primary screen for activators of glucose-dependent secretion of insulin | AID 743287 | activation, % at 16.6 µM | INS-1E GLuc reporter insulin secretion, 2-3 h | 370,000 tested, 0.61% active;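 active means lowest replicate activation of at least 40%, so every replicate reaches that level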;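 further: 0% = median of neutral control wells and 100% = median of IBMX positive control wells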
# miR122 inh: inhibitors of miR-122 in Huh7 cells; Huh7 miR-122 Renilla luciferase sensor, 48 h; neutral wells = 0, positive control = 100; activation (reporter increase), % at 12.5 µM; 340,000 tested, 0.3% active; AID 602342;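 active means mean replicate activation score at least 90 and every replicate individually at or above 90; inconclusive means only one of the two criteria met; inactive means neither criterion met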;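 further: higher luciferase means less miR-122 activity so hits act as miR-122 inhibitors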
# * marks the source's active call; other numbers are inactive results; ? = inconclusive; . = no result given; [ ] = another dose, or the depositor's remark. This is a sample that favours compounds with a hit; in the whole collection about 2.4% have one here.
SMILES,Cneo AK release,Rtt109 Vps75,dFosB activator,Env fusion inh,GSIS activator,miR122 inh
CCC(=O)Nc1c(C#N)c2nc3ccccc3nc2n1C1CCCCC1,.,1.0,-9.9,9.9,.,.
CN1C(=O)c2cc(NC(=O)C3CC3)ccc2OC[C@@H]2O[C@@H](CC(=O)NCc3ccccc3F)CC[C@@H]21,.,.,.,.,3.2,.
Cc1ccc(-c2cc(C(=O)NCc3ccc4c(c3)OCO4)no2)cc1,0.3,0.9,4.1,.,.,-8.7
Cc1ccccc1OCc1n(CC(=O)OC2CC(C)CCC2C(C)C)c2ccccc2[n+]1C (stereo not given),.,12.3,-0.4,71.0*,77.2*,.
Cc1cccc(N2CCN(C(=O)CNC(=O)C3CCCCC3)CC2)c1C,-1.5,-2.5,-11.7,55.6*,16.0,-1.4
O=C1COc2ccc(C(=O)c3ccccc3C(=O)NCc3ccccc3)cc2N1,6.1,12.6,-10.9,.,.,-10.3
COc1ccc(S(=O)(=O)Nc2cccc3c2O[C@H](CN(C)C(=O)NC(C)C)[C@@H](C)CN([C@@H](C)CO)C3=O)cc1,-0.1,.,.,-15.1[16.7 µM],24.3,9.8[16.7 µM]
Cc1ccc(S(=O)(=O)Nc2cccc3c2O[C@@H](CN(C)Cc2ccc(Cl)c(Cl)c2)[C@@H](C)CN([C@H](C)CO)C3=O)cc1,.,.,.,86.7*[16.7 µM],-11.7,37.4[16.7 µM]
O=C(C1CCCCC1)N1C[C@H]2[C@@H](c3ccccc31)[C@@H](CO)N2C(=O)c1ccccc1,-1.7,.,.,.,-5.8,260.0*[16.7 µM]
Cc1ccc(C)c(S(=O)(=O)Nc2ccc(C(=O)N3CCCCC3)cc2)c1,0.2,26.3,-3.0,-5.3,-21.4,108.6*
Cc1ccc(N2C(S)=C(C#N)C(=O)NC23CCCCC3)cc1,-8.5,-3.6,3.1,-3.5,-17.7,0.5
Cc1cc(C(=O)Nc2cccc3c2O[C@@H](CN(C)S(=O)(=O)c2ccccc2)[C@@H](C)CN([C@@H](C)CO)C3=O)n(C)n1,103.9*,.,.,9.9[16.7 µM],15.5,18.0[16.7 µM]
CCc1cccc(NC(=O)C2CCCN2S(=O)(=O)c2ccc3c(c2)n(C)c(=O)c(=O)n3C)c1 (stereo not given),-0.8,8.1,-10.9,-5.0,45.8*,-2.2
CCCCS(=O)(=O)N1CCN(C(=O)C(=O)c2cccc(C(F)(F)F)c2)CC1,.,.,.,90.6*,-26.5,.
Cc1ccc(-c2csc(NC(=O)c3cccc(S(=O)(=O)N4CCN(C)CC4)c3)n2)cc1,0.3,.,?,25.0,.,1.5
O=C(CCl)Nc1cccc(-c2cnc3ccccc3n2)c1,-3.8,10.3,-29.2,-212.7,.,-5.7
CN1CCN(C(=O)C[C@@H]2C[C@H]3c4cc(NC(=O)Nc5ccc(C(F)(F)F)cc5)ccc4O[C@H]3[C@H](CO)O2)CC1,36.4,.,.,-1.5[16.7 µM],4.4,-0.9[16.7 µM]
Cc1nn(-c2ccccc2Cl)c(Cl)c1/C=C(\C#N)C(N)=O,.,-5.3,12.2,25.2,63.7*,.
COc1ccc([N+](=O)[O-])cc1NC(=S)NC(C)=O,.,-5.7,4.6,-14.0,4.5,.
Oc1ccc(Nc2nc(N3CCCC3)c3ccccc3n2)cc1,0.4,34.4,79.9*,-150.4,.,2.5
CCS(CC)=NS(=O)(=O)c1ccc(NC(C)=O)cc1,122.6*,-16.2,-3.0,.,.,-7.2
O=C(Cn1c(=O)n(CC2CCCO2)c(=O)c2ccccc21)c1ccc(Cl)c(Cl)c1 (stereo not given),1.4,-2.1,4.1,58.0*,.,6.5
Cc1ccc(Nc2nc(N/N=C\c3ccc4c(c3)OCO4)nc(N3CCOCC3)n2)cc1,-0.9,2.0,59.5*,30.1,-2.6,.
CSc1nc(Cl)cc(Nc2ccccc2N)n1,-1.8,0.6,-8.5,78.7*,14.9,-0.3
Cc1nc2c(-c3ccc(F)cc3)c(C)nn2c(C)c1CCC(=O)N1CCC(Cc2ccccc2)CC1,-2.9,6.6,5.7,55.2*,0.1,-1.3
O=C(COC(=O)c1cccnc1Cl)Nc1cc(S(=O)(=O)N2CCCCCC2)ccc1Cl,-2.8,-11.7,-6.3,19.3,41.8*,.
N#C[C@H]1[C@H](c2ccc(C#CC3CCCC3)cc2)[C@@H](CO)N1C(=O)Nc1ccc(F)cc1,-1.7,.,.,55.6*[16.7 µM],-10.3,.
